Only a selection was taken, and hits are over-represented in it overall.
CHOP UPR activ: apoptotic UPR (CHOP) activation. CHO-CHOP luciferase reporter, luminescence; percent of tunicamycin response over DMSO baseline. activation, % at 10 µM. 330,000 tested, 0.34% active;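 active = at 10 µM dose, activation of 40% or more, normalized to positive control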;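 also: 100% = tunicamycin at 10 µg/mL and 0% = DMSO alone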
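assay system = CHO CHOP reporter cells | amount = 500 CHO-CHOP cells per well | buffer or medium = F12 with 10% FBS | incubation = 16-18 h cell attachment, then 6 h compound exposure, 37 °C | detection = luminescence read with Steady-Glo | read-out = percent activation relative to tunicamycin control | controls = tunicamycin high control, DMSO low control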
T cruzi inh: blocks replication of Trypanosoma cruzi | AID 1885 | 300,000 tested, 1.4% active | T. cruzi beta-gal in NIH3T3, luminescence, 90 h | inhibition, % (no concentration beside the values);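 active = mean inhibition across valid replicates above about 55%, limit read from the data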;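 also: signal also drops with host cell toxicity which is not excluded here; 0% = plate median of DMSO wells and 100% = zero luminescence signal; higher percent means less beta-gal luminescence so fewer parasites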
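Read-out: Parasite load inhibition, % | Test system: Mouse NIH/3T3 fibroblasts infected with β-gal-expressing T. cruzi Tulahuen C4 | Amount: 5,000 cells/well | Medium: DMEM, 2% fetal bovine serum | Signal: GalScreen β-gal luminescence, detergent lysis, 60 min | Timing: 3 h attach, ≥90 h co-culture | Also added: Tulahuen C4 trypomastigotes, 5000/well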
Lmaj promast: inhibitors of Leishmania major promastigote growth; inhibition, % at 10 µM; 200,000 tested, 9% active; Leishmania major promastigotes, resazurin fluorescence viability; AID 1063; in the data active = inhibition above about 50%;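 also: promastigotes grown with compound for 44 hours at 28 °C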
CHOP inh: inhibitors of CHOP induction in ER stress response; CHO-K1 CHOP-promoter luciferase, tunicamycin-induced, 15-18 h; inhibition, % at 10 µM; 220,000 tested, 3.8% active; AID 2732;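 active = compounds that reduced the stress-induced luciferase reporter signal by more than about 70% of percent inhibition, limit read from the data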;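 also: 0% = tunicamycin plus vehicle and 100% = wells without tunicamycin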
UPR XBP1 act: activators of adaptive arm of unfolded protein response (XBP1); CHO-XBP1 luciferase reporter, IRE1-XBP1 UPR activation, luminescence; percent of tunicamycin response, DMSO as zero; activation, % at 20 µM; 330,000 tested, 0.33% active; AID 463104;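 active = versus positive control, 20 µM dose yields 30% or more activation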;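 also: 100% = tunicamycin at 10 µg/mL and 0% = DMSO only wells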
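Material: CHO cell line with stable XBP1 luciferase reporter; buffer or medium: F12 medium containing 10% fetal bovine serum; compound: single point, 20 µM final compound, 1% DMSO; incubation: 6 h treatment, 37 °C; measured by: glow luminescence from Steady-Glo reagent; evaluation: activation, % of tunicamycin; control set: tunicamycin high, DMSO low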
Dynein transport: blocks dynein driven cargo transport along microtubules; z-score, hits read low; 220,000 tested, 0.47% active; 3617.4 mouse cells, GR-EGFP nuclear translocation imaging; test concentration mostly 20 µM; stimulated with dexamethasone, 1 µM; active compounds read low;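 active = plate z-score of nuclear minus cytoplasmic receptor signal below a set negative limit, without overly bright fluorescence or cell loss, cut at about -3.5 in these data, passing the limit was not always enough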;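 also: z-score of nuclear minus cytoplasmic ring GR-EGFP intensity difference per well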
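medium = tetracycline-free induction medium containing charcoal-stripped FBS | also added = 1.0 µM final dexamethasone stimulus | schedule = 48 h induction, 1 h compound, 30 min dex at 37 °C | technique = fixed, Hoechst-stained cells imaged at 10x for EGFP | measure = GR-EGFP nuclear translocation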
Numbers without * were called inactive; · = no result given.

SMILES | CHOP UPR activ | T cruzi inh | Lmaj promast | CHOP inh | UPR XBP1 act | Dynein transport
CCCCOc1ccc(CN2CCN(CCO)CC2)cc1 | 2 | -5 | 89* | 18 | -1 | -0.041
OC(CN1CCCCC1)c1c[nH]c2ccccc12 (centres undefined) | 2 | 5 | · | · | 1 | ·
CC(C)CNC(=O)c1c(N)n(Cc2ccc3c(c2)OCO3)c2nc3ccccc3nc12 | 3 | 23 | 68* | 85* | 5 | -0.14
C[N+]1(C)C2CC(OC(=O)[C@H](CO)c3ccccc3)CC1C1OC12 (some centres undefined) | -1 | · | · | -37 | -6 | ·
O=C1NC(=S)N(C2CC2)C(=O)/C1=C/c1ccc2c(c1)CCN2CCCCl | · | 0 | 74* | -34 | · | -3.3
NC(CCCCCP(=O)(O)O)C(=O)O (centres undefined) | · | · | · | -19 | · | ·
O=C(c1c[nH]c2ccc(S(=O)(=O)N3CCOCC3)cc2c1=O)N1CCC2(CC1)OCCO2 | -1 | -1 | -4 | -12 | -2 | 1.1
CCCCn1nc(C)c(C(=O)O)c1Cl | -1 | 2 | · | -1 | -1 | 1.2
COc1ccc(C(=O)N2CCOCC2)cc1S(=O)(=O)N1CCC(C)CC1 | 1 | -4 | -4 | 33 | -1 | 0.04
O=C1/C(=C/c2cccc([N+](=O)[O-])c2)N2CCC1CC2 | -1 | -12 | 33 | 17 | -4 | -0.32
O=C(/C=C/c1ccc2c(c1)OCO2)c1c(O)n(CCC2=CCCCC2)c(=O)[nH]c1=O | · | · | 32 | 90* | · | -1.2
CCC(=NCCCN(CC)CC)c1c(O)n(C2CCCCC2)c(=O)[nH]c1=O | 0 | 66* | 92* | 14 | 0 | 0.019
Cc1cc(C=C2C(=O)NC(=S)NC2=O)c(C)n1C1CCCC1 | 10 | -15 | 63* | -57 | 3 | 0.082
COC(=O)C1=C(c2c(C)noc2C)C[C@@H]2CC[C@H]1N2C(=O)NCCO | 0 | · | · | · | 2 | ·
CCn1c(O)c(C=Nc2ccc(S(N)(=O)=O)cc2)c(=O)n(CC)c1=S | 5 | -8 | -6 | 25 | -1 | 1.2
Cc1cc(/C=C2\C(=O)NC(=O)N(c3ccc(Cl)cc3)C2=O)c(C)n1-c1sc2c(c1C#N)CCCC2 | 0 | -1 | 0 | -22 | 1 | 0.093
Cc1ccc(Cl)cc1N1CCN(CCN)CC1 | 0 | 7 | 100* | 66 | -4 | -0.52
CCN1C[C@@]2(COC)C3[C@@H](OC)[C@H]4[C@@H]1[C@@]3(C1C[C@@]3(O)[C@H](OC(=O)c5ccccc5)C1[C@]4(OC(C)=O)[C@@H](O)[C@H]3OC)[C@@H](OC)C[C@H]2O (some centres undefined) | 0 | -20 | · | · | -7 | ·
COc1ccc(NC(=O)N2C[C@@H]3C[C@@H](C2)c2cccc(=O)n2C3)cc1 | 2 | -3 | · | · | -3 | ·
Cc1ccc2c(c1)N(N=O)CCC2 | 0 | -10 | -9 | 5 | 2 | -0.95
O=C1/C(=C\c2cc3c(cc2Cl)OCO3)N2CCC1CC2 | 0 | -1 | 73* | 13 | 1 | -1.4
COc1ccccc1OCCCn1cc(C(=O)c2ccco2)c2ccccc21 | 4 | 29 | 9 | 13 | 1 | -0.14
O=C1C(=O)c2ccccc2-c2ccccc21 | -5 | 39 | 100* | 107* | -12 | -2.1
COc1c(C)cc(C(=O)C2CCCN(Cc3ccccn3)C2)cc1C (centres undefined) | -2 | 14 | 100* | 2 | -3 | 1.4
Cc1cc(C)cc(N2C(=O)NC(=O)/C(=C/c3cccn3-c3ccc(Cl)cc3)C2=O)c1 | 99* | -21 | 98* | -88 | -2 | -1.2
CN(C)c1nc(OCCNC(=O)COc2ccc(Cl)cc2Cl)nc(N2CCCCC2)n1 | 2 | 34 | 4 | 94* | 0 | -1.1
CC(=O)N(C1=NCCCS1)c1ccccc1Cl | 1 | -10 | 69* | 8 | -4 | 0.092
CCOC(=O)C(O)(c1ccc(N(C)C(=O)COc2ccccc2)cc1)C(F)(F)F (centres undefined) | 0 | -6 | 25 | · | 2 | -0.07

From PubChem
